Measurements collected from several papers.

SMILES	system	setting	endpoint	result
COc1ccc([C@@H](O)c2cc(-c3ncnc4cc(N5CCOCC5)ccc34)c(F)cc2Cl)nn1	human, plasma	oral, 150 mg, single dose, patients	Cmax	1460 ng/mL
CCOc1ccc(N(C)S(=O)(=O)c2cc(Cl)sc2C(=O)Nc2cc(Cl)cc(C(=O)O)c2)cc1OC	male C57BL/6 mouse, brain	intraperitoneal, 10 mg/kg	Tmax	15 min
CN1CC[C@@H](c2c(O)cc(O)c3c(=O)cc(-c4ccc(C(F)(F)F)cc4Cl)oc23)[C@@H]1CO	human, plasma	oral, 50 mg, patients	Cmax	86.3 ng/mL
C=CS(=O)(=O)c1ccc(Nc2nc(OCC3CCCCC3)c3nc[nH]c3n2)cc1	male BALB/c mouse, plasma	intravenous, 20 mg/kg, single dose	Tmax	4.8 min
CCOC(=O)c1cc(Cl)cc(NC(=O)c2sc(Cl)cc2S(=O)(=O)N(C)c2ccc(OCC)c(OC)c2)c1	male C57BL/6 mouse, brain	intraperitoneal, 10 mg/kg	Tmax	15 min
N#C[C@@]12C[C@@H]1[C@@H](n1cnc3c(N[C@@H](C4CCC4)C4CC4)nc(I)nc31)[C@H](O)[C@@H]2O	Caco-2		efflux ratio	2.76
Cl.[2H]C([2H])([2H])CC(=O)c1cnc(NC(=O)C2CC2)cc1Nc1cccc(-c2ncn(C([2H])([2H])[2H])n2)c1OC	human, plasma	oral, 10 mg, multiple doses, once daily, fasted	Cmax	99.5 ng/mL
Nc1ncn([C@H]2C[C@H](O)[C@@H](CO)O2)c(=O)n1	female C57BL/6 mouse, plasma	intravenous, 0.4 mg/kg	Tmax	4.98 min
CC(C(=O)Nc1c(F)cccc1F)N1CCN(c2ccccc2)CC1 (stereo not shown)	female C57BL/6 mouse, plasma	intraperitoneal, 10 mg/kg, single dose	Tmax	15 min
CCN1CCN(Cc2ccc(NC(=O)c3ccc(C)c(NC(=O)c4cncc(-c5cccs5)c4)c3)cc2C(F)(F)F)CC1	mouse, plasma	intraperitoneal, 10 mg/kg, single dose	Tmax	30 min
C[C@H]1O[C@@H](O[C@H]2[C@@H](O)C[C@H](O[C@H]3[C@@H](O)C[C@H](O[C@H]4CC[C@@]5(C)[C@H](CC[C@@H]6[C@@H]5C[C@@H](O)[C@]5(C)[C@@H](C7=CC(=O)OC7)CC[C@]65O)C4)O[C@@H]3C)O[C@@H]2C)C[C@H](O)[C@@H]1O	Caco-2	5 µM, 2 h	efflux ratio	50.7
Cc1c(C(=O)O)ccc2c3n(nc12)[C@@H]1[C@H](C3)N(CC2CC2)[C@@]2(C(=O)Nc3cc(Cl)ccc32)[C@H]1c1cccc(Cl)c1F	female minipig, plasma	intravenous	Vd	0.94 L/kg
Cn1cc(Nc2nc(N)nc(-c3cccc(-n4ccc5cc(C6CC6)cc(F)c5c4=O)c3CO)n2)cn1	human, plasma	oral, 600 mg, single dose, fasted, suspension	Cmax	5360 ng/mL
CNC(=O)n1ccc2cc(Oc3ccnc(NC(=O)c4ccc(C5CCN(CCO)CC5)cc4)c3)c(OCCOC)cc21	human, plasma	oral, 35 mg, single dose, fasted, healthy volunteers	Cmax	9.82 ng/mL
CC(=O)N[C@H]1CC[C@H](NC(=O)CN2CCN(c3nncc(-c4ccc(C)cc4)n3)CC2)CC1	male human, plasma	oral, 100 mg, single dose, fasted	Cmax	1070 ng/mL
Cc1c(N(C)C)ccc2cc(C(=O)NS(=O)(=O)c3ccccc3-c3ccccc3)oc12	Caco-2	2 µM, 2 h, pH 7.2	efflux ratio	0.7
CC(C)C[C@H](NC(=O)[C@@H]1COCCCCCC(=O)NCC(=O)N2CCC[C@H]2C(=O)N1)C(=O)[C@@]1(C)CO1	Caco-2	10 µM, 2 h, pH 7.4	efflux ratio	~22
CC(C)NCC(O)COc1cccc2ccccc12 (stereo not shown)	Caco-2	5 µM, 2 h	efflux ratio	0.72
CC(C)n1c(Nc2cccnc2)nc2cnc(Nc3ccc(N4CCN(C)CC4)cc3)nc21	male human, plasma	oral, 150 mg, single dose	Cmax	76.1 ng/mL
